Screens deposited in PubChem by The Scripps Research Institute Molecular Screening Center.
OX1R antag-1 – blocks the human orexin 1 receptor; 330,000 compounds, 0.43% hits; CHO/OX1R cells, Fluo-8 calcium fluorescence, orexin A; inhibition, % at 5 µM; O43613;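 active = inhibition above its plate's threshold, mean inhibition of all tested compounds on the plate plus 3 SD, cut at about 37% in these data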;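 also: 0% = orexin A challenge wells and 100% = SB-334867-A antagonist wells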
Target sequence (O43613 whole entry, looked up): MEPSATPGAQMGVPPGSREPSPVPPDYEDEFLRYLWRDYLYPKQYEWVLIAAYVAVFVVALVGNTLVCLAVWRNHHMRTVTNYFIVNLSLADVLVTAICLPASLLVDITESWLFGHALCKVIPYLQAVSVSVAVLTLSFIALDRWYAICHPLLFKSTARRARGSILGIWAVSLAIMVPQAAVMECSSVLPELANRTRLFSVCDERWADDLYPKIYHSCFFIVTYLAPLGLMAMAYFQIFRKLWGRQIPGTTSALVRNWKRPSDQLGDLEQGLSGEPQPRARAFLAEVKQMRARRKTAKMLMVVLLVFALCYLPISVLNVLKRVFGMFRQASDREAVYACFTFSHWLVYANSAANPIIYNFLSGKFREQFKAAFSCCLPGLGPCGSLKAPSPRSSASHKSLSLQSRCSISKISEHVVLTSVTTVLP
CHO parental Ca – counter-screen for OX1R antagonists: effect in parental CHO cells; 330,000 compounds, 0.63% hits; inhibition, % at 5.6 µM; parental CHO-K1, ATP-induced calcium, Fluo-8 fluorescence;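 active = inhibition above that plate's mean sample inhibition plus 3 SD, cut at about 26% in these data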;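 also: 0% = ATP-challenged DMSO wells and 100% = DMSO wells without ATP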
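Test system: untransfected parental CHO cell line; also added: ATP stimulus; dosing: 5.6 µM, single dose; signal: calcium-sensitive Fluo-8 fluorescence; measure: percent inhibition of ATP-evoked calcium rise, normalized to controls; benchmarks: low control ATP plus DMSO, high control DMSO only; replication: one well per compound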
TAAR1 agonist – human TAAR1 agonism; Q96RJ0; CHO RD-HGA16 TAAR1, Fluo-8 calcium fluorescence; vehicle wells 0%, saturating PEA agonist 100%; activation, % at 3 µM; 360,000 compounds, 0.99% hits; AID 624467;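 active = activation above the mean activation of all test compounds in the run plus 3 SD, cut at about 38% in these data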
Target sequence (Q96RJ0 whole entry, looked up): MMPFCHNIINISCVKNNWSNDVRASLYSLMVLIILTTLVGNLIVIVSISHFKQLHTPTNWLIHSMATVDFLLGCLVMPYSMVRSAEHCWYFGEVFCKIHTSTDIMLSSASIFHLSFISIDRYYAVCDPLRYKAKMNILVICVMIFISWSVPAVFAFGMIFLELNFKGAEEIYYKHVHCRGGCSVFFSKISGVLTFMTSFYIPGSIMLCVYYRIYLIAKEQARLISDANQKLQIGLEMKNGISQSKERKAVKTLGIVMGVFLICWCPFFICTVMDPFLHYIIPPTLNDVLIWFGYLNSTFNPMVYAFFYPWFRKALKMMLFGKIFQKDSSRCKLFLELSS
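Repeats: no replicates (n 1) | Material: CHO-derived RD-HGA16 cells with stable Gα16 and human TAAR1 | Technique: Kinetic Fluo-8 calcium fluorescence | Schedule: 17-24 h seeding, 75 min 37 °C dye, 30 min RT | Evaluation: % activation from peak over basal fluorescence ratio, DMSO-to-PEA scaled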
TAAR1 antagonist – human TAAR1 antagonism. Q96RJ0. CHO RD-HGA16 TAAR1, Fluo-8 calcium fluorescence, antagonist. inhibition, % at 3 µM. 360,000 compounds, 1.5% hits. AID 624466;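 active = inhibition above a per-plate cutoff, the mean inhibition of test compounds on that plate plus 3 SD, cut at about 49% in these data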;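 also: 0% = DMSO plus EC80 beta-PEA response and 100% = DMSO alone without agonist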
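Test system – hTAAR1-expressing CHO RD-HGA16 cells, Gα16-coupled · Reagent – β-PEA at EC80 concentration, post-compound challenge · Compound dosing – 3 µM, single point · Timing – 140 s kinetic read after compound, 140 s after agonist · Detection – Fluo-8 intracellular calcium dye fluorescence, real-time kinetic reads · Control set – DMSO and EC80 PEA controls · Repeats – n of 1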
GPR7 antagonist – blocks human GPR7 receptor signaling | P48145 | GPR7-expressing cells, fluorescence antagonist assay | inhibition, % at 4.4 µM | 290,000 compounds, 1.1% hits | AID 1861; in the data active = inhibition above about 16%, passing the limit was not always enough;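 also: cells stimulated with the agonist NPW; 0% = agonist with vehicle and 100% = vehicle without agonist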
OX1R antag-2 – antagonists of human orexin 1 receptor (OX1R); O43613; OX1R-expressing cells, FRET antagonist read-out; inhibition, % at 6.6 µM; 330,000 compounds, 1.8% hits; AID 485270; in the data active = inhibition mostly above about 38%, no sharp cut-off; inactive = mostly below about 40%;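 also: 0% = agonist challenge alone and 100% = reference antagonist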
Numbers without * were called inactive; . = no result given. Sampled rows, rich in hits. Any-hit rate of the full collection: about 4.6%.

SMILES	OX1R antag-1	CHO parental Ca	TAAR1 agonist	TAAR1 antagonist	GPR7 antagonist	OX1R antag-2
CCOc1ccccc1N(C(=O)c1snc(C(N)=O)c1N)C(C(=O)NC1CCCC1)c1ccco1 (stereo unspecified)	-25.9	-13.8	9.5	0.8	20.9*	12.1
COCCNC(=S)N(CCc1c(C)[nH]c2ccc(F)cc12)Cc1cccs1	21.5	-8.6	8.7	32.1	20.2*	20.9
CCOc1ccc(-c2c(C(=O)N/N=C/c3c[nH]c4ccccc34)nnn2-c2nonc2N)cc1	16.2	16.9	3.9	52.9*	8.2	23.4
COc1cc2c(cc1OC)C(c1ccccc1)N(C(=O)c1ccccc1)CC2 (stereo unspecified)	-33.0	-12.1	2.8	-9.3	13.3	-0.7
CC(C)CN(Cc1c(O)ccc2ccccc12)CC(C)C	-18.5	-3.2	6.6	-1.0	-13.2	19.9
CN(CC(=O)NCC1CCCCC1)CC(=O)Nc1ccc(F)cc1	3.4	-12.9	6.8	-9.6	.	0.7
COc1ccc(CN2CCC3CC2c2cc(Cl)ccc23)cc1 (stereo unspecified)	.	.	7.8	-11.3	.	.
CC(C)(C)S(=O)N1C[C@@H]2CC(=O)C(c3ccccc3)=C2[C@H]1CCO (stereo partly specified)	.	.	2.9	-19.8	.	.
O=C(CCNS(=O)(=O)c1ccc2nsnc2c1)N1CCN(c2ccncc2)CC1	1.5	-8.0	8.6	-1.5	.	50.6*
CC(C)Cn1c(N)c(C(=O)COC(=O)c2c(F)cccc2F)c(=O)n(C)c1=O	6.3	3.0	39.0*	13.4	2.6	19.9
CNC(=O)c1[nH]cnc1C(=O)N[C@@H](Cc1ccccc1)C(=O)OCc1ccccc1	-28.2	-0.8	13.0	58.8*	-16.3	21.6
O=C(COC(=O)Cn1cnc2ccccc2c1=O)Nc1ccc(Cl)c(C(F)(F)F)c1	-23.5	-19.1	26.8	8.4	-4.3	-0.3
CCn1c(O)c(N=NC(=O)c2cccs2)c2ccccc21	7.7	-25.0	3.6	22.0	-0.6	76.4*
O=C(NC(Nc1nc2ccc([N+](=O)[O-])cc2s1)(C(F)(F)F)C(F)(F)F)c1cccnc1	-2.4	6.0	16.6	-32.0	-1.4	59.0*
O=C(N[C@@H](Cc1ccccc1)C(=O)OCc1ccccc1)c1nc[nH]c1C(=O)N1CCc2ccccc2C1	31.4	30.2	7.2	59.3*	.	14.2
Cc1cc(=O)[nH]c(SCC(=O)NCCC2=CCCCC2)n1	-25.5	-17.3	41.4*	2.8	-4.7	12.6
NC(=O)c1ncn([C@@H]2O[C@H](C(=O)N3CCN(Cc4ccccn4)CC3)[C@@H](O)[C@H]2O)n1	.	.	1.7	-24.4	.	.
CCN(C(=O)CCCCC(=O)N(CC)c1ccccc1)c1ccccc1	-28.9	-12.6	3.0	-5.2	.	9.7
Oc1cccc2cnccc12	-7.0	0.9	11.6	-0.1	-7.8	30.7
Cc1c(O)nc2ccccn2c1=O	5.5	-0.7	1.3	11.1	-3.9	2.9
O=C(COCc1ccccc1)N[C@@H](Cc1ccc(O)cc1)C(=O)O	-14.8	-4.0	7.8	10.6	-16.1	4.0
Cc1ccc(/C=N/n2c(C3CCCCC3)n[nH]c2=S)cc1	13.5	42.8*	7.9	-12.4	-2.6	-3.0
CCCCC(=O)NC(=S)Nc1cc([N+](=O)[O-])ccc1OC	-13.6	40.8*	-0.4	-42.3	-12.4	18.6
N#Cc1ccc(S(=O)(=O)NC(=O)[C@H]2O[C@@H](n3ccc(=O)[nH]c3=O)[C@H](O)[C@@H]2O)cc1	.	.	1.6	-18.9	.	.
COc1ccc(NC(=O)Nc2nc(C(N)Cc3ccc(C(F)(F)F)cc3)cs2)cc1 (stereo unspecified)	.	.	39.9*	49.7*	.	.
SMILES	OX1R antag-1	CHO parental Ca	TAAR1 agonist	TAAR1 antagonist	GPR7 antagonist	OX1R antag-2
O=C(NCc1ccccc1)c1onc(CSc2ccccc2)c1C(=O)NCC1CC1	46.7	47.5*	14.2	56.0*	.	62.3
CCOC(=O)C1CCCN(C(=O)CSCc2ccccc2)C1 (stereo unspecified)	-17.1	-22.8	4.8	1.8	-3.6	9.6
CC(=O)Nc1ccc(C(=O)OCC(=O)NC(=O)NCc2ccccc2)cc1	.	.	4.7	-7.0	.	.
c1ccc(CNc2nc(NCCc3ccncc3)c3sccc3n2)cc1	.	.	125.2*	106.0*	.	.
CCN(CC)c1ccc(NC(=O)Nc2ccc(C(C)=O)cc2)cc1	-19.5	11.1	20.3	31.8	-1.5	17.1
Cc1ccc(COn2c(-c3ccc(Cl)cc3)nc3ccc([N+](=O)[O-])cc32)cc1	-0.9	-7.2	34.3	27.1	2.2	12.5
COc1cccc(/C=N/NC(=O)c2nnn(-c3nonc3N)c2-c2cccs2)c1	-8.5	8.2	17.7	3.9	-4.1	18.8
CC(C)C[C@H](NC(=O)/C=C/[C@H]1O[C@@H](n2ccc(=O)[nH]c2=O)[C@H](O)[C@@H]1O)C(=O)O	.	.	0.6	5.4	.	.
CCCCOCCCNC(=O)C[C@@H]1C[C@@]2(C(=O)OC)CCCCC=C2N(Cc2ccccc2)C1=O	.	.	3.6	7.7	.	.
CSc1cccc(NS(=O)(=O)c2ccc3c(c2)CCN3C(C)=O)c1	47.2	64.5*	11.7	30.3	33.0	22.3
O=C(NC(=O)c1ccccc1O)c1ccc(C(F)(F)F)cc1	8.6	6.3	11.7	-7.3	8.9	23.8
COc1ccc(C(C)NC(=S)NCc2ccc(F)cc2)cc1 (stereo unspecified)	-3.2	-6.8	9.4	9.0	1.4	-2.0
O=C(NCc1cccc(F)c1)c1cccc2c1C(=O)c1ccc(N3CCC(Cc4ccccc4)CC3)cc1S2(=O)=O	40.5	41.6*	.	.	.	14.8
CC(=O)Nc1ccc(S(=O)(=O)Nc2ccccc2C(=O)N2CCCC2)cc1	-67.0	-0.1	9.3	-19.8	6.4	11.6
COc1ccccc1S(=O)(=O)N(C)C[C@H]1Oc2cc(Br)ccc2S(=O)(=O)N([C@H](C)CO)C[C@H]1C	.	.	6.9	20.2	.	.
CSc1nnc(-c2cccn(Cc3ccccc3)c2=O)o1	-22.5	-16.2	3.0	-5.0	-8.3	27.1
COc1ccc(C(C(=O)NCc2ccccc2)N(Cc2cccnc2)C(=O)c2snc(C(N)=O)c2N)cc1OC (stereo unspecified)	-16.2	-9.1	4.3	19.9	-8.8	13.1
CCN(CCO)CC1CCCC2CCCCC21 (stereo unspecified)	.	.	2.0	3.4	.	.
COc1ccc(-c2sc(Nc3ccccc3)n[n+]2-c2ccc(F)cc2)cc1Br	-1.5	-13.8	11.1	-0.1	-2.3	0.0
Nc1ccc(S(=O)(=O)NCC(=O)OC2CCOC2=O)cc1[N+](=O)[O-] (stereo unspecified)	-8.4	-5.0	5.3	8.2	.	14.2
COc1ccccc1C(=O)Nc1cccc2c1CCCC2	-4.5	-18.8	-2.1	0.0	-7.3	27.4*
